Results taken from ChEMBL document CHEMBL1150299, “Design, synthesis, and application of novel triclosan prodrugs as potential antimalarial and antibacterial agents” (Bioorg Med Chem, 2008).
pIC50: −log10 of the molar value. Values after ≈ are worked out from the molar mass of the structure shown.

Assays:
Plasmodium falciparum [1] = test: Antimalarial activity against chloroquine-sensitive Plasmodium falciparum FCK2; format: functional, organism-based
Escherichia coli [2] = test: Stability assessed as half life of prodrug disappearance in Escherichia coli culture; format: ADME, organism-based; conditions: in vivo
In short: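 E. coli cultures exposed to prodrug for 0, 2, 5, 10 and 20 min, then pelleted at 4 °C, washed in LB and resuspended in 50 mM Tris pH 7.5. Extracts cleaned by solid-phase extraction with methanol elution, then run on C18 reverse-phase FPLC with isocratic acetonitrile and UV detection at 230 nm. Half-life taken from prodrug disappearance.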

Escherichia coli [3] = test: Antibacterial activity against wild type Escherichia coli K12 after 12 hrs by microdilution method; format: functional, organism-based; conditions: K12, 12 h
In short: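 Wild-type K12 grown in LB to mid-log, diluted 100-fold; 100 µl used to inoculate tubes of 10 mL LB containing inhibitor (stocks about 10 mM in DMSO). IC50 is the mean of at least three sets; values are means ± SD of at least three experiments in duplicate.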

[4] = Stability at -10 to 40 degC after 24 hrs by FPLC assay; format: physicochemical
In short: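 Prodrugs held in Luria Broth (pH 7.2) for 24 h at temperatures between -10 and 40 °C. Release of triclosan monitored by FPLC with UV detection.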

Plasmodium falciparum [5] = test: Stability assessed as half life of prodrug disappearance in Plasmodium falciparum culture; format: ADME, organism-based; conditions: in vivo
In short: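 Synchronized young-trophozoite cultures treated with prodrug for 0, 0.5, 3, 6, 12, 18, 24 and 36 h. Parasites isolated into PBS, processed by solid-phase extraction, then analysed by C18 reverse-phase FPLC with absorbance at 230 nm. Half-life derived from loss of the prodrug peak.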

| Structure (SMILES) | pIC50 (Plasmodium falciparum [1]) | MIC (Plasmodium falciparum [1]) [µM] | t1/2 (Escherichia coli [2]) [min] | pIC50 (Escherichia coli [3]) | MIC (Escherichia coli [3]) [µM] | Stability [4] | t1/2 (Plasmodium falciparum [5]) [min] |
| --- | --- | --- | --- | --- | --- | --- | --- |
| C[N+](C)(C)CCOC(=O)CCCC(=O)Oc1cc(Cl)ccc1Oc1ccc(Cl)cc1Cl.[Cl-] | 5.52 | 19.7 | 8 | 6.38 | 1 | Stable |  |
| NC(=O)CCC(=O)Oc1cc(Cl)ccc1Oc1ccc(Cl)cc1Cl | 5.17 | 27.9 (≈ 10.8 µg/mL) | 12 | 6.66 | 0.6 (≈ 0.233 µg/mL) | Stable |  |
| Oc1cc(Cl)ccc1Oc1ccc(Cl)cc1Cl [TRICLOSAN] | 5.64 | 17.6 (≈ 5.1 µg/mL) |  | 6.12 | 1 (≈ 0.29 µg/mL) | Stable |  |
| CCCCC(=O)Oc1cc(Cl)ccc1Oc1ccc(Cl)cc1Cl | 5.05 | 33.8 (≈ 12.6 µg/mL) |  | 3.85 |  | Stable |  |
| O=C(O)CCCC(=O)Oc1cc(Cl)ccc1Oc1ccc(Cl)cc1Cl | 6.28 | 4.8 (≈ 1.94 µg/mL) | 9 | 6.48 | 0.75 (≈ 0.303 µg/mL) | Stable | 570 |
| CC(=O)CCC(=O)Oc1cc(Cl)ccc1Oc1ccc(Cl)cc1Cl | 6.17 | 6.2 (≈ 2.4 µg/mL) |  | 4.11 |  | Stable | 572 |
| CN(C)CCOC(=O)CCCC(=O)Oc1cc(Cl)ccc1Oc1ccc(Cl)cc1Cl | 6.21 | 7.9 (≈ 3.75 µg/mL) | 6 | 6.59 | 0.55 (≈ 0.261 µg/mL) | Stable | 567 |
| C[n+]1cccc(C(=O)Oc2cc(Cl)ccc2Oc2ccc(Cl)cc2Cl)c1.[Cl-] | 5.68 | 13.7 |  | 5.44 | 10.2 | Stable |  |
| O=C(Oc1cc(Cl)ccc1Oc1ccc(Cl)cc1Cl)c1cccnc1 | 5.94 | 9.7 (≈ 3.83 µg/mL) |  | 5.51 | 9 (≈ 3.55 µg/mL) | Stable |  |
